Source: PubChem BioAssay (NMMLSC)
Rows were chosen to be rich in hits. Some 2.3% of all compounds tested hit in one or more screens of this group.
MEKK3 PB1 HTS – modulators of MEKK3-MEK5 PB1 binding, primary screen, biochemical, wildtype MEKK3, multiplex bead flow cytometry, Alexa488-MEK5. AID 1529, 2009. actives 1.4% (n = 290,000). binding response (% of control), % at 10 µM. bead-based flow cytometry, Alexa488-MEK5 binding to MEKK3; actives lie on both sides; 0 = blocked by unlabeled MEK5, 100 = vehicle. Mitogen-activated protein kinase kinase kinase 3 (Homo sapiens), Q99759;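 active means binding response more than 3 SD above or below the average of its plate-row segment, actives on both sides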;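 further: Alexa488 bead fluorescence after subtracting the streptavidin-only scavenger bead signal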
Target sequence (Q99759 whole entry, looked up): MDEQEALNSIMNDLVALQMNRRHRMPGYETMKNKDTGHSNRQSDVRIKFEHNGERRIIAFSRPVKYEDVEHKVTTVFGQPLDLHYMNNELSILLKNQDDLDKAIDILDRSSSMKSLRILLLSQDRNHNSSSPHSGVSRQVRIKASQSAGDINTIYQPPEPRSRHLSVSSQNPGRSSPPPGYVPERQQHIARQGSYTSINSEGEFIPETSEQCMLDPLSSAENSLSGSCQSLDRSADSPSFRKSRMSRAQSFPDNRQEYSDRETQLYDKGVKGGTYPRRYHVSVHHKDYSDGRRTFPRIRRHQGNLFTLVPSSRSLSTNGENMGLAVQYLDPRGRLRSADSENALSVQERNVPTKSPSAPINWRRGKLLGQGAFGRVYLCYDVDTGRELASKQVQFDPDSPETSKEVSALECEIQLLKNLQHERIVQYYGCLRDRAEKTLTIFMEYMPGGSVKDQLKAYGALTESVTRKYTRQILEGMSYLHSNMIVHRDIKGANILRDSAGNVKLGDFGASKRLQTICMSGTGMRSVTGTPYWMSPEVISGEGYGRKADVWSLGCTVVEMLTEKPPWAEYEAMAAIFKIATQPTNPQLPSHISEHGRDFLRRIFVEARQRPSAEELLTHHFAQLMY
Arrestin-AP2 inh – inhibitors of beta-arrestin/AP2 binding, primary screen, biochemical, GPCR trafficking, flow cytometry; beta-arrestin 1 C-terminal peptide binding to AP2 beta2-adaptin appendage (human); FITC-arrestin peptide / GST-AP2 beads; AP2 beta2 appendage carries R879A mutation; inhibition, % at 10 µM; actives 0.31% (n = 340,000); AID 504490, 2011;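 active means inhibition above a set limit, near 3 SD of compounds lacking own fluorescence, cut at about 54% in these data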;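 further: plate controls were DMSO wells for no effect and 5 µM unlabelled arrestin peptide for full effect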
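Measured by: flow cytometry, FL1 (488/535 nm); Material: AP2 appendage R879A on GSH beads; Evaluation: percent response; Timing: pre-incubation 12 min, peptide binding 1 h, room temperature; Also added: 50 nM FITC-arrestin peptide; Medium: PBS with 0.05% Tween 20 and 0.1% BSA.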
MEKK2 WT-MEK5 – modulators of MEK5 binding to wildtype MEKK2, primary screen, biochemical, multiplex bead flow cytometry, Alexa488-MEK5. Mitogen-activated protein kinase kinase kinase 2 (Homo sapiens), Q9Y2U5. Alexa488-MEK5 binding to MEKK2 WT; actives lie on both sides. binding response (% of control), % at 10 µM. actives 1.1% (n = 290,000). AID 1531, 2009; in the data active means binding response below about 67% or above about 130%
MEKK2 mut-MEK5 – MEK5 binding signal on mutant MEKK2 PB1, primary screen, biochemical, multiplex bead flow cytometry, Alexa488-MEK5; Alexa488-MEK5 binding to MEKK2 mutant; percent response, % at 10 µM; actives 0.35% (n = 290,000); in the data active means percent response above about 24%, passing the limit was not always enough
MEKK2wt confirm – modulators of MEK5 binding to wildtype MEKK2, confirmation, biochemical, single concentration, multiplex bead flow cytometry; binding response (% of control), % at 10 µM; shares compounds with MEKK3 PB1 HTS; Alexa488-MEK5 binding to MEKK2 WT; actives lie on both sides; actives 2.4% (n = 5,900); AID 1892, 2009; in the data active means binding response below about 16% or above about 210%; inactive means in between
MEKK2mut confirm – mutant MEKK2 PB1-MEK5 binding signal retest – biochemical, single concentration, multiplex bead flow cytometry, confirmation | shares compounds with MEKK3 PB1 HTS | Alexa488-MEK5 binding to MEKK2 mutant | percent response, % at 10 µM | actives 2% (n = 5,900) | AID 1893, 2009; in the data active means percent response mostly above about 71%, no sharp cut-off; inactive means mostly below about 38%;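 further: higher means compound restores mutant binding toward wildtype level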
MEKK3 confirm – MEKK3 wild-type PB1 binding to MEK5, inhibitors, confirmation, biochemical, bead multiplex flow cytometry, single concentration, wildtype | shares compounds with MEKK3 PB1 HTS | Alexa488-MEK5 binding to MEKK3; stronger effect = lower value | binding response (% of control), % at 10 µM | actives 1.8% (n = 5,900) | AID 1894, 2009;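 active means binding response below 72% of control, or above a set upper limit, though filed actives all read lower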;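 further: 100% = DMSO only wells and 0% = binding blocked by excess unlabeled MEK5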
Numbers without * were called inactive; [ ] = dose if it differs, or a comment.

Results for CN1CCN(C(=O)CSc2ccc(Cl)cc2)CC1 ?
MEKK3 PB1 HTS: 75.0*[inhibitor]; Arrestin-AP2 inh: 31.7; MEKK2 WT-MEK5: 71.0; MEKK2 mut-MEK5: -13.0; MEKK2wt confirm: 97.0; MEKK2mut confirm: -5.0; MEKK3 confirm: 99.0

Results for Cc1ccc(C)n1-c1ccc(-c2ccnc(N)n2)cc1 ?
MEKK3 PB1 HTS: 147.0*; Arrestin-AP2 inh: -3.5; MEKK2 WT-MEK5: 112.0; MEKK2 mut-MEK5: 14.0; MEKK2wt confirm: 104.0; MEKK2mut confirm: 5.0; MEKK3 confirm: 100.0

What do the screens show for `CCOC(=O)C1=C(COC(=O)c2ccco2)NC(=O)NC1CC` (stereo not given)?
Arrestin-AP2 inh: 37.5

What do the screens show for `O=C(Nc1c(C(=O)C2CC2)oc2ccccc12)c1ccc(Cl)cc1`?
MEKK3 PB1 HTS: 145.0*; Arrestin-AP2 inh: 1.7; MEKK2 WT-MEK5: 111.0; MEKK2 mut-MEK5: 1.0; MEKK2wt confirm: 102.0; MEKK2mut confirm: 5.0; MEKK3 confirm: 102.0

Results for O=C(Nc1ccc(Cl)cc1)NC1CCCCC1Cc1ccco1 (stereo not given) ?
MEKK3 PB1 HTS: 69.0*[inhibitor]; Arrestin-AP2 inh: -2.4; MEKK2 WT-MEK5: 46.0*[inhibitor]; MEKK2 mut-MEK5: -9.0; MEKK2wt confirm: 112.0; MEKK2mut confirm: 18.0; MEKK3 confirm: 105.0

Results for O=C(CNS(=O)(=O)c1cccs1)NCc1ccc(F)cc1 ?
MEKK3 PB1 HTS: 142.0*; Arrestin-AP2 inh: 18.8; MEKK2 WT-MEK5: 130.0; MEKK2 mut-MEK5: 6.0; MEKK2wt confirm: 102.0; MEKK2mut confirm: 1.0; MEKK3 confirm: 102.0

How did CCN(CC)S(=O)(=O)c1ccc(OCC(=O)NC(=O)Cc2ccccc2)c([N+](=O)[O-])c1 do in these assays?
Arrestin-AP2 inh: 34.3

What do the screens show for `CCN1CCN(CCCNC(=O)c2ccc3c(Cl)c4c(nc3c2)CCCC4)CC1`?
MEKK3 PB1 HTS: 103.0; Arrestin-AP2 inh: 27.4; MEKK2 WT-MEK5: 116.0; MEKK2 mut-MEK5: 6.0

Results for Cc1cccc(Cc2ncc(C(F)(F)F)cc2Cl)c1 ?
MEKK3 PB1 HTS: 100.0; Arrestin-AP2 inh: 27.6; MEKK2 WT-MEK5: 103.0; MEKK2 mut-MEK5: 5.0

How did Cc1cc(C)cc(OC(=O)c2cccnc2)c1 do in these assays?
MEKK3 PB1 HTS: 103.0; Arrestin-AP2 inh: 23.7; MEKK2 WT-MEK5: 107.0; MEKK2 mut-MEK5: 7.0

Results for CCCOc1ccc(C(=O)Nc2cc(S(=O)(=O)N3CCOCC3)ccc2N2CCN(CC)CC2)cc1OC ?
Arrestin-AP2 inh: -3.7

What do the screens show for `COc1ccc(NC(=O)Cc2coc3cc(C)ccc23)cn1`?
MEKK3 PB1 HTS: 98.0; Arrestin-AP2 inh: -4.4; MEKK2 WT-MEK5: 98.0; MEKK2 mut-MEK5: -5.0

Results for CC(C)c1ccc(NC(=O)c2ccc(NC3=NC4CS(=O)(=O)CC4S3)cc2)cc1 (stereo not given) ?
MEKK3 PB1 HTS: 98.0; Arrestin-AP2 inh: 1.9; MEKK2 WT-MEK5: 95.0; MEKK2 mut-MEK5: -8.0

Results for Cc1ccc(NC(=O)C2C3CCC(O3)C2C(=O)O)cc1Cl (stereo not given) ?
MEKK3 PB1 HTS: 2.0*[inhibitor]; Arrestin-AP2 inh: -9.8; MEKK2 WT-MEK5: 3.0*[inhibitor]; MEKK2 mut-MEK5: -61.0; MEKK2wt confirm: 100.0; MEKK2mut confirm: -5.0; MEKK3 confirm: 99.0

What do the screens show for `CNC(=O)c1c(NC(=O)c2cccc(C)c2)sc2c1CCC2`?
MEKK3 PB1 HTS: 101.0; Arrestin-AP2 inh: 7.5; MEKK2 WT-MEK5: 105.0; MEKK2 mut-MEK5: 0.0

Results for Nc1nonc1C(=O)NCCNCc1ccccc1OCc1ccccc1F ?
MEKK3 PB1 HTS: 123.0*; Arrestin-AP2 inh: 3.0; MEKK2 WT-MEK5: 124.0; MEKK2 mut-MEK5: 8.0; MEKK2wt confirm: 113.0; MEKK2mut confirm: 14.0; MEKK3 confirm: 103.0

What do the screens show for `CCN(CC(=O)NCc1cccs1)C(=O)CCOc1ccccc1`?
Arrestin-AP2 inh: -9.7

How did CN(Cc1ccc(F)cc1)C(=O)CCc1nnc(-c2ccccc2)o1 do in these assays?
MEKK3 PB1 HTS: 99.0; Arrestin-AP2 inh: -20.4; MEKK2 WT-MEK5: 101.0; MEKK2 mut-MEK5: -1.0

How did Cc1ccc(NC(=O)CN(C)C(=O)Cc2c[nH]c3ccccc23)cc1 do in these assays?
Arrestin-AP2 inh: 3.2

Results for CCOC(=O)c1ccc2c(c1)n(CC)c(/C=C/N(C)c1ccccc1)[n+]2CC ?
MEKK3 PB1 HTS: 98.0; Arrestin-AP2 inh: -4.9; MEKK2 WT-MEK5: 101.0; MEKK2 mut-MEK5: -1.0

How did COC(=O)c1ccc(CN2CCCC(CO)(Cc3ccc(F)cc3F)C2)cc1 (stereo not given) do in these assays?
MEKK3 PB1 HTS: 105.0; Arrestin-AP2 inh: 14.4; MEKK2 WT-MEK5: 108.0; MEKK2 mut-MEK5: 4.0

What do the screens show for `CCOC(=O)C1=C(C)Nc2ccccc2S1`?
MEKK3 PB1 HTS: 97.0; Arrestin-AP2 inh: 23.4; MEKK2 WT-MEK5: 92.0; MEKK2 mut-MEK5: 0.0

Results for CNCc1cc(Br)c(OCC(=O)Nc2ccccc2OC)c(OC)c1 ?
MEKK3 PB1 HTS: 102.0; Arrestin-AP2 inh: 7.9; MEKK2 WT-MEK5: 118.0; MEKK2 mut-MEK5: 8.0

Results for NC(=O)c1ccc(SCC(=O)OCC(=O)N2CCN(C(=O)c3ccco3)CC2)c([N+](=O)[O-])c1 ?
Arrestin-AP2 inh: 18.3

How did O=C(N/N=C/C=C/c1ccc2c(c1)OCO2)C(O)c1ccccc1 (stereo not given) do in these assays?
MEKK3 PB1 HTS: 97.0; Arrestin-AP2 inh: 40.5; MEKK2 WT-MEK5: 101.0; MEKK2 mut-MEK5: -12.0

What do the screens show for `Cc1cccc(NC(=O)c2ccc(NCCc3ccccc3)c([N+](=O)[O-])c2)c1`?
MEKK3 PB1 HTS: 135.0*; Arrestin-AP2 inh: -5.6; MEKK2 WT-MEK5: 107.0; MEKK2 mut-MEK5: 0.0; MEKK2wt confirm: 96.0; MEKK2mut confirm: -4.0; MEKK3 confirm: 99.0

Results for Nc1cc2c(cc1Br)-c1ccc(F)cc1C2O (stereo not given) ?
Arrestin-AP2 inh: 19.6
